Results as given in publication PMC4346016 (Drug Design, Development and Therapy, 2015).
Read-outs that look alike come from different tables or passages of the source.

Columns and labels:
[1] = cited from earlier work
[2] = format: in vivo, human; settings: for half-life: t1/2β; for half-life / CL/F: mean ± SD; for half-life / Tmax / CL/F: n=22; for Tmax: median (min, max); for pharmacokinetic interaction with dapoxetine: single oral doses; for AUClast geometric mean ratio (90% CI): udenafil with dapoxetine combined therapy/udenafil monotherapy
How it was run: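 Crossover in healthy fasted men: single oral udenafil 200 mg alone or with dapoxetine 60 mg, with 240 mL water and a 1-week washout. Blood was taken 0.25–48 h postdose into EDTA and spun at 1,800 g, 4°C. Udenafil (5.0–2,000.0 ng/mL) and DA-8164 (0.25–100.00 ng/mL) were measured by UPLC-MS/MS. Non-compartmental AUC and CL/F were derived. Geometric mean ratios with 90% CI came from log-transformed mixed-model ANOVA.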

[3] = Tolerability / adverse drug reactions in healthy male subjects; format: in vivo, human; settings: for Abdominal discomfort: number of events / Abdominal discomfort: number of subjects / Adverse drug reactions, total: number of events / Decreased appetite: number of events / Decreased appetite: number of subjects / Diarrhea: number of events / Diarrhea: number of subjects / Dizziness: number of events / Dizziness: number of subjects / Headache: number of events / Headache: number of subjects / Insomnia: number of events / Insomnia: number of subjects / Nausea: number of events / Nausea: number of subjects / Ocular hyperemia: number of events / Ocular hyperemia: number of subjects / Somnolence: number of events / Somnolence: number of subjects / Suicidal ideation: number of events / Suicidal ideation: number of subjects / Vomiting: number of events / Vomiting: number of subjects / hyperhidrosis: number of events / hyperhidrosis: number of subjects / Adverse drug reactions, total: number of subjects: n=23 per treatment; for Adverse drug reactions, total: number of subjects / tolerability: udenafil 200 mg, dapoxetine 60 mg; for tolerability: alone or concomitantly, single oral doses
How it was run: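 Safety was monitored through each 48 h period and at follow-up 5–9 days after the last dose. Assessments were vital signs, 12-lead ECGs, hematology, blood chemistry, urinalysis, physical examinations and adverse-event monitoring. Each event was recorded with its symptoms/signs, duration, intensity, relation to study drug, action taken, outcome and seriousness. Counts are given as subjects and as events.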

[4] = format: in vivo, human; settings: two-compartment model, WinNonlin
[5] = rats; cited from earlier work
[6] = cited from earlier work; remark: listed apart in the source
[7] = format: in vivo, human; settings: for AUClast geometric mean ratio (90% CI): dapoxetine with udenafil combined therapy/dapoxetine monotherapy; for half-life: t1/2β
How it was run: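 Six-sequence, three-period crossover in healthy men aged 20–45, fasted, with a 7-day washout. Single oral doses of dapoxetine 60 mg alone or with udenafil 200 mg. EDTA plasma was sampled from predose to 48 h. Parent and desmethyl metabolite were measured by UPLC-MS/MS with deuterated internal standards. Non-compartmental analysis: AUClast by trapezoidal rule, AUC0~∞ = AUClast + Clast/λz, CL/F = dose/AUC0~∞. Ratios from log-transformed mixed-model ANOVA with 90% CI.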

[8] = integrated analysis of five trials, 6,081 patients; cited from earlier work
[9] = cited from earlier work; remark: listed apart in the source
[10] = cited from earlier work; remark: listed apart in the source
[11] = cited from earlier work; remark: listed apart in the source
[12] = combined therapy/udenafil monotherapy
[13] = male, human, plasma, oral, 200 mg
[14] = male, human, plasma, oral, 200 mg, udenafil 200 mg alone
[15] = male, human, plasma, oral, udenafil 200 mg + dapoxetine 60 mg
[16] = udenafil 200 mg + dapoxetine 60 mg
[17] = combined therapy/dapoxetine monotherapy
[18] = male, human, plasma, oral, 60 mg

## CCCOc1ccc(S(=O)(=O)NCCC2CCCN2C)cc1-c1nc2c(CCC)nn(C)c2c(=O)[nH]1 (centres unmarked) [Udenafil]
[1]
  increase of mean AUClast on co-administration of ketoconazole: 3.2 fold
  increase of mean Cmax on co-administration of ketoconazole: 1.9 fold
[1]; udenafil administered alone
  metabolic AUC ratio: 1.71
[1]; udenafil in combination with ketoconazole
  metabolic AUC ratio: 0.19
[2]; [12]
  AUC0~∞ geometric mean ratio (90% CI): 0.923 (0.867–0.983)
  CL/F geometric mean ratio (90% CI): 1.084 (1.017–1.154)
  Cmax geometric mean ratio (90% CI): 0.864 (0.789–0.947)
  t1/2β geometric mean ratio (90% CI): 0.984 (0.948–1.022)
[2]; combined therapy/udenafil monotherapy, listed as udenafil
  Cmax geometric mean ratio (90% CI): 0.864
[2]; [13]
  AUC(0-inf): 4930 ng·h/mL
  Cmax: 693 ± 206 ng/mL
[2]; [14]
  half-life: 11 ± 1.64 h
  Tmax: 1 h
[2]; [15]
  half-life: 10.8 ± 1.27 h
  Tmax: 2 h
[2]; male, human, plasma, po, 200 mg
  AUC(0-t): 4730 ng·h/mL
[2]; [16]
  pharmacokinetic interaction with dapoxetine: no clinically significant pharmacokinetic interactions
  CL/F: 47.31 ± 14.07 L/h
[2]; udenafil 200 mg + dapoxetine 60 mg, listed as udenafil
  pharmacokinetic interaction with dapoxetine: no significant pharmacokinetic interactions
[2]; udenafil 200 mg alone
  CL/F: 43.69 ± 12.21 L/h
[2]
  AUClast geometric mean ratio (90% CI): 0.923 (0.863–0.987)
[2]; listed as udenafil
  AUClast geometric mean ratio (90% CI): 0.923
[3]
  Abdominal discomfort: number of events: 0 (0)
  Abdominal discomfort: number of subjects: 0 (0)
  Adverse drug reactions, total: number of events: 4
  Decreased appetite: number of events: 1 (1)
  Decreased appetite: number of subjects: 1 (1)
  Diarrhea: number of events: 0 (0)
  Diarrhea: number of subjects: 0 (0)
  Dizziness: number of events: 1 (1)
  Dizziness: number of subjects: 1 (1)
  Headache: number of events: 0 (0)
  Headache: number of subjects: 0 (0)
  Insomnia: number of events: 1 (1)
  Insomnia: number of subjects: 1 (1)
  Nausea: number of events: 0 (0)
  Nausea: number of subjects: 0 (0)
  Ocular hyperemia: number of events: 1 (1)
  Ocular hyperemia: number of subjects: 1 (1)
  Somnolence: number of events: 0 (0)
  Somnolence: number of subjects: 0 (0)
  Suicidal ideation: number of events: 0 (0)
  Suicidal ideation: number of subjects: 0 (0)
  Vomiting: number of events: 0 (0)
  Vomiting: number of subjects: 0 (0)
  hyperhidrosis: number of events: 0 (0)
  hyperhidrosis: number of subjects: 0 (0)
  Adverse drug reactions, total: number of subjects: 3
  tolerability: well tolerated
[4]; combined therapy with dapoxetine
  absorption rate constant (ka): 0.50 ± 0.17 h⁻¹
[4]; monotherapy
  absorption rate constant (ka): 0.84 ± 0.29 h⁻¹
[5]
  absolute oral bioavailability: 38.0%–55.6
[6]; oral
  terminal half-life (t1/2β): 7.3 to 12.1 h
  time to reach peak concentration (tmax): 0.8 to 1.3 h
[6]; previously reported
  ka: 0.70 ± 0.26 h⁻¹

## CN(C)[C@@H](CCOc1cccc2ccccc12)c1ccccc1 [Dapoxetine]
[7]; [17]
  AUC0~∞ geometric mean ratio (90% CI): 1.117 (1.048–1.191)
  CL/F geometric mean ratio (90% CI): 0.895 (0.840–0.954)
  Cmax geometric mean ratio (90% CI): 0.837 (0.758–0.925)
  t1/2β geometric mean ratio (90% CI): 0.947 (0.873–1.028)
[7]; combined therapy/dapoxetine monotherapy, listed as dapoxetine
  Cmax geometric mean ratio (90% CI): 0.837
[7]; dapoxetine 60 mg + udenafil 200 mg, mean ± SD, n=20
  CL/F: 26.59 ± 9.22 L/h
[7]; dapoxetine 60 mg alone, mean ± SD, n=20
  CL/F: 30.41 ± 11.99 L/h
[7]; dapoxetine 60 mg alone, median (min, max), n=20
  Tmax: 1.00 (0.50, 2.00) h
[7]
  AUClast geometric mean ratio (90% CI): 1.125 (1.044–1.213)
[7]; listed as dapoxetine
  AUClast geometric mean ratio (90% CI): 1.125
[7]; [18]
  AUC(0-inf): 2360 ng·h/mL
  Cmax: 437 ± 143 ng/mL
  Tmax: 1 h
[7]; male, human, plasma, oral, 60 mg, dapoxetine 60 mg alone, mean ± SD, n=20
  half-life: 16.2 ± 6.72 h
[7]; male, human, plasma, oral, span over dapoxetine alone and with udenafil
  half-life: 15.3 to 16.2 h
[7]; male, human, plasma, po, 60 mg
  AUC(0-t): 2100 ng·h/mL
[8]
  PE profile measures compared with placebo: improved significantly
[3]
  Abdominal discomfort: number of events: 1 (1)
  Abdominal discomfort: number of subjects: 1 (1)
  Adverse drug reactions, total: number of events: 24
  Decreased appetite: number of events: 0 (0)
  Decreased appetite: number of subjects: 0 (0)
  Diarrhea: number of events: 2 (2)
  Diarrhea: number of subjects: 2 (2)
  Dizziness: number of events: 5 (5)
  Dizziness: number of subjects: 5 (5)
  Headache: number of events: 2 (2)
  Headache: number of subjects: 2 (2)
  Insomnia: number of events: 0 (0)
  Insomnia: number of subjects: 0 (0)
  Nausea: number of events: 11 (11)
  Nausea: number of subjects: 11 (11)
  Ocular hyperemia: number of events: 0 (0)
  Ocular hyperemia: number of subjects: 0 (0)
  Somnolence: number of events: 1 (1)
  Somnolence: number of subjects: 1 (1)
  Suicidal ideation: number of events: 0 (0)
  Suicidal ideation: number of subjects: 0 (0)
  Vomiting: number of events: 2 (2)
  Vomiting: number of subjects: 2 (2)
  hyperhidrosis: number of events: 0 (0)
  hyperhidrosis: number of subjects: 0 (0)
  Adverse drug reactions, total: number of subjects: 12
  tolerability: well tolerated
[9]; biphasic elimination
  initial half-life: approximately 1.4 hours
[9]; by 24 hours after drug administration
  plasma concentration as share of peak concentration: approximately 5%
[9]
  Tmax: 1.0 to 1.3 h
[10]
  increase in AUC of active moiety with ketoconazole: 88%
  increase in Cmax of active moiety with ketoconazole: 23%
  increase in parent drug AUC with ketoconazole: 99%
  increase in parent drug Cmax with ketoconazole: 35%

## CN1CC(=O)N2[C@H](c3ccc4c(c3)OCO4)c3[nH]c4ccccc4c3C[C@@H]2C1=O [tadalafil]
[11]
  pharmacokinetic interaction with dapoxetine: no clinically significant pharmacokinetic interactions
